# Measurements as given in ChEMBL document CHEMBL3414529, “Discovery and optimization of novel dual dithiocarbamates as potent anticancer agents” (Eur J Med Chem, 2015).
# pIC50: −log10 of the molar value.
# Assays:
# [1] = Antiproliferative activity against human H460 cells assessed as inhibition of cell growth after 72 hrs by MTT method; type: functional, cell-based; details: NCI-H460, 72 h
# Method in brief: (§1)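 Tumor cells seeded in 100 µL suspension, 24 h preincubation at 37 °C, 5% CO2. Serial dilutions of compound then added for 72 h; DMSO controls at 0.5% final. Surviving cells quantified by MTT, OD read at 492/620 nm. IC50 is the concentration giving 50% growth inhibition, taken from dose-response curves of a triplicate experiment.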
# [2] = test system: HEK293; assay: Antiproliferative activity against human HEK293 cells assessed as inhibition of cell growth after 72 hrs by Alamar Blue method; type: cell-based; details: HEK293, 72 h
# Method in brief: (§2)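 Non-tumor cells seeded at 3.5 × 10³ cells/mL, 100 µL each, preincubated 24 h at 37 °C, 5% CO2. Serial dilutions then added for 72 h; DMSO controls at 0.5% final. Surviving cells measured by Alamar Blue, OD read at 492/620 nm. IC50 from a triplicate experiment.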
# [3] = test system: MDA-MB-453; assay: Antiproliferative activity against human MDA-MB-453 cells assessed as inhibition of cell growth after 72 hrs by MTT method; type: functional, cell-based; details: MDA-MB-453, 72 h; method in brief: as §1
# [4] = Antiproliferative activity against human PC3 cells assessed as inhibition of cell growth after 72 hrs by MTT method; type: functional, cell-based; details: PC-3, 72 h; method in brief: as §1
# [5] = Antiproliferative activity against human COLO205 cells assessed as inhibition of cell growth after 72 hrs by MTT method; type: functional, cell-based; details: COLO 205, 72 h; method in brief: as §1
# [6] = test system: NCI-H522; assay: Antiproliferative activity against human NCI-H522 cells assessed as inhibition of cell growth after 72 hrs by MTT method; type: functional, cell-based; details: NCI-H522, 72 h; method in brief: as §1
# [7] = Antiproliferative activity against human H1299 cells assessed as inhibition of cell growth after 72 hrs by MTT method; type: functional, cell-based; details: NCI-H1299, 72 h; method in brief: as §1
# [8] = test system: SW480; assay: Antiproliferative activity against human SW480 cells assessed as inhibition of cell growth after 72 hrs by MTT method; type: functional, cell-based; details: SW480, 72 h; method in brief: as §1
# [9] = test system: A-375; assay: Antiproliferative activity against human A375 cells assessed as inhibition of cell growth after 72 hrs by MTT method; type: functional, cell-based; details: A-375, 72 h; method in brief: as §1
# [10] = test system: HepG2; assay: Antiproliferative activity against human HepG2 cells assessed as inhibition of cell growth after 72 hrs by MTT method; type: functional, cell-based; details: HepG2, 72 h; method in brief: as §1
# [11] = Antiproliferative activity against human LO2 cells assessed as inhibition of cell growth after 72 hrs by Alamar Blue method; type: cell-based; details: L02, 72 h; method in brief: as §2
# [12] = test system: MCF7; assay: Antiproliferative activity against human MCF7 cells assessed as inhibition of cell growth after 72 hrs by MTT method; type: functional, cell-based; details: MCF7, 72 h; method in brief: as §1
Compound,pIC50 [1],other results
CN(C)C(=S)SCC(CSC(=S)N(C)C)C(=O)c1ccccc1,5.71,–
CN(C)C(=S)SCC(CSC(=S)N(C)C)C(=O)c1ccc(F)cc1,5.92,–
CN(C)C(=S)SCC(CSC(=S)N(C)C)C(=O)c1ccccc1F,6.04,–
COc1ccccc1C(=O)C(CSC(=S)N(C)C)CSC(=S)N(C)C,6.09,–
COc1cccc(C(=O)C(CSC(=S)N(C)C)CSC(=S)N(C)C)c1,5.91,–
CN(C)C(=S)SCC(CSC(=S)N(C)C)C(=O)c1ccc(OCc2ccccc2)cc1,5.01,–
CN(C)C(=S)SCC(CSC(=S)N(C)C)C(=O)c1ccc(O)cc1,4.52,–
CN(C)C(=S)SCC(CSC(=S)N(C)C)C(=O)c1cccnc1,6.06,–
CN(C)C(=S)SCC(CSC(=S)N(C)C)C(=O)c1nccs1,6.08,–
CN(C)C(=S)SCC(CSC(=S)N(C)C)C(=O)c1ccc[nH]1,4.01,–
CN(C)C(=S)SCC(CSC(=S)N(C)C)C(=O)c1cc2ccccc2oc1=O,6.18,–
CN(C)C(=S)SCC(CSC(=S)N(C)C)C(=O)c1csc2ccccc12,6.07,–
CN(C)C(=S)SCC(CSC(=S)N(C)C)C(=O)c1cnc2ccccc2c1,6.32,pIC50 [2]: 4.97; pIC50 [3]: 6.79; pIC50 [4]: 6.37; pIC50 [5]: 6.49; pIC50 [6]: 6.86; pIC50 [7]: 6.21; pIC50 [8]: 5.20; pIC50 [9]: 6.36; pIC50 [10]: 7.27; pIC50 [11]: 4.88; pIC50 [12]: 7.64
CN(C)C(=S)SCC(CSC(=S)N(C)C)C(=O)c1ccc2c(c1)ncn2-c1ccccc1,5.66,–
CN(C)C(=S)SCC(CSC(=S)N(C)C)C(=O)c1cnn2ccccc12,4.50,–
CN(C)C(=S)SCC(CSC(=S)N(C)C)C(=O)c1c(-c2ccccc2)nn2ccccc12,5.39,–
CN(C)C(=S)SCC(CSC(=S)N(C)C)C(=O)c1cnn2ncccc12,5.34,–
CN(C)C(=S)SCC(CSC(=S)N(C)C)C(=O)c1c(-c2ccccc2)nn2ncccc12,4.24,–
CN(C)C(=S)SCC(CSC(=S)N(C)C)C(=O)c1cnc2ccccn12,4.89,–
Cc1nc2ccccn2c1C(=O)C(CSC(=S)N(C)C)CSC(=S)N(C)C,3.82,–
CC(=O)C(CSC(=S)N(C)C)CSC(=S)N(C)C,6.05,–
CCN(CC)C(=S)SCC(CSC(=S)N(CC)CC)C(=O)c1cnc2ccccc2c1,5.29,–
CN1CCN(C(=S)SCC(CSC(=S)N2CCN(C)CC2)C(=O)c2cnc3ccccc3c2)CC1,5.60,–
O=C(c1cnc2ccccc2c1)C(CSC(=S)N1CCOCC1)CSC(=S)N1CCOCC1,6.24,–
O=C(c1cnc2ccccc2c1)C(CSC(=S)N1CCCC1)CSC(=S)N1CCCC1,6.10,–
O=C(c1cnc2ccccc2c1)C(CSC(=S)N1CCCCC1)CSC(=S)N1CCCCC1,5.33,–
O=C(c1cnc2ccccc2c1)C(CSC(=S)N1CCSCC1)CSC(=S)N1CCSCC1,3.90,–
CN(Cc1cccnc1)C(=S)SCC(CSC(=S)N(C)Cc1cccnc1)C(=O)c1cnc2ccccc2c1,6.00,–
